NCF1 inh – blocks human p47phox regulatory protein of NADPH oxidases | inhibition, % at 24.7 µM | hit rate 0.53% among 220,000 | P14598 | p47phox/p22phox peptide binding, fluorescence polarization, 2 h | AID 1274
Target sequence (P14598 whole entry, looked up): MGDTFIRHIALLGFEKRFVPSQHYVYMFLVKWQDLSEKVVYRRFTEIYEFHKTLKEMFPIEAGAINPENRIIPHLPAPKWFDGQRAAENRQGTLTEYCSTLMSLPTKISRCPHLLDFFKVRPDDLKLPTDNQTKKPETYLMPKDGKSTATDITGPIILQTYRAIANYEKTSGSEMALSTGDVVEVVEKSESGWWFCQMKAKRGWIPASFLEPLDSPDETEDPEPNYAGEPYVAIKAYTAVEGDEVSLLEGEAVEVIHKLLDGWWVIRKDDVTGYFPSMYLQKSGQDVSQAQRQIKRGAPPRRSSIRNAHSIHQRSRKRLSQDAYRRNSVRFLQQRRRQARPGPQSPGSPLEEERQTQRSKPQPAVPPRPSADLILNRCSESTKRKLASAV
WT yeast gro inh – growth inhibition of WT yeast, mitochondrial fusion screen; mitochondrial fusion phenotypic screen, WT strain; inhibition, % at 10 µM; hit rate 2.1% among 190,000; AID 1362; in the data active = inhibition above about 58%; tested in S. cerevisiae
14-3-3 Bad inh – disrupts binding of bovine 14-3-3 zeta to phospho-Bad peptide. TR-FRET 14-3-3zeta/Dy647-pBad peptide displacement, 1 h. inhibition, % at 21.7 µM. hit rate 0.71% among 220,000;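 active = inhibition above about 70%, limit read from the data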
eIF4E 4G PPI – blocks eIF4E binding to eIF4G; P63073+Q04637; TR-FRET eIF4E-eIF4GI(517-606) binding, 2 h; inhibition, % at 21.7 µM; hit rate 0.37% among 220,000
EBV gp42 inh – blocks Epstein-Barr virus glycoprotein 42 binding; hit rate 0.42% among 220,000; Fluorescence polarization binding assay, mP read-out; AID 1085; Q1HVG2; inhibition, % (tested at 21.74 µM); in the data active = inhibition above about 50%
Target sequence (Q1HVG2 whole entry, looked up): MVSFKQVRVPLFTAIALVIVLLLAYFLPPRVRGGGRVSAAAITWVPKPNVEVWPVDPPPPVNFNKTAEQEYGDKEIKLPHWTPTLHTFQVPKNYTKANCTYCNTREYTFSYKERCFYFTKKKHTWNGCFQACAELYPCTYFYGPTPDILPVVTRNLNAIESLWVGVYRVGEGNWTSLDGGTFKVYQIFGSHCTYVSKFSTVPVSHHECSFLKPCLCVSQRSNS
RBBP9 inhibitor – inhibitors of human serine hydrolase RBBP9; recombinant RBBP9, FP-Rh probe fluorescence polarization; inhibition, % at 7.94 µM; AID 1515; O75884; hit rate 0.2% among 220,000;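 active = inhibition above the campaign mean of all tested compounds plus 3 SD, cut at about 14% in these data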
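Test system: recombinant human RBBP9; Timing: 30 min then 45 min, 25 °C; Detection: fluorescence polarization; Control set: RBBP9 with DMSO as uninhibited control, no-protein wells as full inhibition; Compound dosing: one concentration, 7.94 µM nominal, 0.794% DMSO; Probe or stimulus: FP-Rh activity-based probe, 375 nM before mixing.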
Of the large screens only hits and unclear results are named; the others gave an inactive call; [ ] = remark or other dose. Rows were chosen to be rich in hits. Some 3.7% of all compounds tested hit in one or more screens of this group.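 The calls were made as follows, unless noted: active = inhibition above about 30% (limit read from the data); inactive = the rest.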

COC(=O)c1ccc(OC(=O)CCN2c3ccccc3Sc3ccccc32)cc1	WT yeast gro inh 61
Cc1ccc(-c2nc(CN(C)C3CCOC3)c(C)o2)s1 (configuration not stated)	none
COc1ccc(-c2[nH]ncc2CN(Cc2nccn2C)C(C)C)c(F)c1	none
Cc1ccc(OCC(=O)c2ccc3c(c2)CCCC3)cc1C	WT yeast gro inh 58
Clc1ncc(Cn2cccn2)s1	none
Cc1cc(/C=C2/C(=N)N3C(=NC2=O)SN=C3S(C)(=O)=O)c(C)n1-c1ccccc1F	eIF4E 4G PPI 31.4
Nc1nc(C23CC4CC(CC(C4)C2)C3)[nH]c(=O)n1	none (no result: WT yeast gro inh)
CC(C)(C)C(=O)NC(=S)NNC(=O)c1ccc(-c2ccccc2)cc1	WT yeast gro inh 67.5
COc1cc(CNn2c(C)n[nH]c2=S)cc(Cl)c1OCc1ccc(F)cc1	WT yeast gro inh 70.8
Cc1ccc(SCCNC(=S)Nc2ccc(C)cc2C)cc1	WT yeast gro inh 69
COc1ccc(CN2CCCC(CNC(=O)c3ccc(F)cc3)C2)c(C)c1C (configuration not stated)	none
O=C(O)C1CCCN1c1ncccn1 (configuration not stated)	NCF1 inh 78
O=c1c2c(nc3n1CCCCC3)-c1ccccc1CC21CCCCC1	WT yeast gro inh 78
O=C(CSCC(=O)N1CCCCC1)Nc1nc(-c2ccccc2)c(-c2ccccc2)s1	WT yeast gro inh 60
Cc1ccccc1N1CCN(C(=O)c2ccc(Oc3ccc(C(F)(F)F)cn3)cc2)CC1	WT yeast gro inh 74.7
CC(C)c1ccc(NC(=O)C(c2ccccc2)N(Cc2ccco2)C(=O)CC2NC(=O)NC2=O)cc1 (configuration not stated)	none
CCn1c(C)cc(C=C2C(=O)c3ccccc3C2=O)c1C	EBV gp42 inh 107
Cc1ccc(NC(=O)Cn2c(O)c(N=NC(N)=O)c3ccccc32)cc1	none (no result: WT yeast gro inh)
COc1ccc2c(c1)O[C@H](c1ccc3c(c1)OCO3)[C@@H](OC(=O)Nc1cc(OC)c(OC)c(OC)c1)C2=O	14-3-3 Bad inh 80.6[fluorescence artefact?]
Cc1ccccc1NC(=O)Cn1c(O)c(N=NC(=O)c2ccccc2O)c2ccccc21	NCF1 inh 50, 14-3-3 Bad inh 92[fluorescence artefact?]
O=C(c1cccnc1)N1CCN(C/C=C/c2ccccc2)CC1	none
Cc1onc(-c2c(F)cccc2Cl)c1C(=O)OCC(=O)c1c[nH]c2ccccc12	none (no result: WT yeast gro inh)
COc1ccc(C2=NO[C@@H]3C(=O)N(C4CCCCC4)C(=O)[C@H]23)cc1OC	none
Cc1ccc(NC(=S)NCCSc2ccc(Cl)cc2)cc1	none
O=C(CCN1CCC(c2ccc(Cl)s2)=N1)c1ccc(Cl)s1	none (no result: WT yeast gro inh)
Cc1cc(N/N=C/c2ccc(O)cc2O)nc(-c2ccccc2O)n1	none
Cn1c(=O)cc2c3c(c(N4CCCCC4)ccc31)C(=O)c1ccccc1-2	NCF1 inh 34, EBV gp42 inh 74 (no result: WT yeast gro inh)
O=C(c1cccs1)N1CCN(Cc2ccccc2)CC1	none
Cc1ccc(N(C(=O)c2csnn2)C(C(=O)NC(C)(C)C)c2cccs2)cc1 (configuration not stated)	none
COc1ccc(NC(=O)c2cncc(Br)c2)cc1S(=O)(=O)N1CCCCC1	none
O=S(=O)(Nc1ccc2cn[nH]c2c1)c1ccc(Cl)s1	14-3-3 Bad inh 85.0
Cc1cc(Nc2ccccc2)n(-c2cccc(Cl)c2)n1	none
O=C(c1cc2c(s1)CCCCC2)N1CCN(c2ncccn2)CC1	none
Cc1cc(=O)oc2cc(OCC(=O)N/N=C/c3cc([N+](=O)[O-])ccc3O)ccc12	EBV gp42 inh 92
NS(=O)(=O)c1ccc(NC(=O)c2ccc(-c3ccccc3)cc2)cc1	EBV gp42 inh 62
O=C(c1cccs1)N1CCC(Cc2ccccc2)CC1	none
COc1cc(N=c2ssnc2Cl)c(OC)cc1Cl	eIF4E 4G PPI 72.8[fluorescence artefact?]
COc1ccc(/C=C/C(=O)c2ccc(O)cc2)cc1	none
Cc1cc(Br)ccc1NC(=S)N1CCOCC1	none (no result: WT yeast gro inh)
COc1cc(CN2CCN(c3cccc(C)c3C)CC2)cc(OC)c1O	EBV gp42 inh 111
O=C1c2ccccc2C(=O)N1CCCOCc1c[nH]c(=O)[nH]c1=O	none
COc1ccc2ccccc2c1C1CC(=O)N2CN(C)CSC2=C1C#N (configuration not stated)	eIF4E 4G PPI 49[fluorescence artefact?]
Cc1ccc(CSc2nc3c(c(SCC(=O)O)n2)CCCC3)cc1	none
COCCn1c(C)cc(C2=NNC(=Nc3ccc(Cl)cc3Cl)SC2)c1C	14-3-3 Bad inh 72
CCOC(=O)C(C)n1ncn2cccc2c1=O (configuration not stated)	eIF4E 4G PPI 43[fluorescence artefact?]
COc1ccccc1NC(=O)c1c(NC(=O)CCC(=O)O)sc2c1CCCCC2	none (no result: WT yeast gro inh)
COC(=O)c1cccc(Cn2nnc3ccccc3c2=O)c1	NCF1 inh 114.0
C=CCN1C(=O)C(C(C)CC)NC1=S (configuration not stated)	none
Nc1nn(-c2cccc(F)n2)cc1-c1ccccc1	none
CC1=CC2=NC(=O)/C(=C\c3cc(C)n(-c4ccccc4F)c3C)C(=N)N2O1	none
CCN1C(=O)/C(=C\c2cn(-c3ccccc3)nc2-c2cccnc2)SC1=S	14-3-3 Bad inh 78
CCCC(=O)NC(c1ccc(OC)c(OC)c1)c1cc(Cl)c2cccnc2c1O (configuration not stated)	none
Cc1cccc(C(=O)NC(=S)NNC(=O)c2cccs2)c1	none
N#CC1=C(N)N(c2ccc(F)cc2)C2=C(C1c1ccc(O)cc1)S(=O)(=O)CC2 (configuration not stated)	none
CC1=CC(=O)C=C(C)C1=NOc1ccc([N+](=O)[O-])cc1	14-3-3 Bad inh 74
Cc1cccc(N2CCN(C(=O)c3cc4c(C)nc5ccccc5c4o3)CC2)c1C	WT yeast gro inh 67 (no result: NCF1 inh, 14-3-3 Bad inh, eIF4E 4G PPI, EBV gp42 inh, RBBP9 inhibitor)
COc1cc(CNc2ccccc2SC)cc(OC)c1OC	none
CCn1c(SCC(=O)Nc2ccc(-c3nc4ccc(C)cc4s3)cc2)nnc1-c1ccccc1	14-3-3 Bad inh 91.0[fluorescence artefact?]
OCCNc1c2ccccc2nc2c(F)c(F)c(F)c(F)c12	none
CCC(=O)N(Cc1cc2cc(C)c(C)cc2[nH]c1=O)C1CCCCC1	none
CN(C)S(=O)(=O)c1cc(NC(=O)COC(=O)Cc2ccc(Br)cc2)ccc1Cl	none
Cc1nnc2n(-c3ccccc3)c(=O)c3c4c(sc3n12)COC(C(C)C)C4 (configuration not stated)	none
Cc1ccc2nc(-c3ccc(NC(=O)CNC4CC4)cc3)sc2c1	WT yeast gro inh 59.3, 14-3-3 Bad inh 80.3
Cc1cc(C=C2C(=O)c3ccccc3C2=O)c(C)n1-c1ccc(Cl)cc1	EBV gp42 inh 61
Oc1cccc(/C=N/Nc2cc(N3CCCC3)nc(N3CCCC3)n2)c1	none
CCc1ccc(CN2CCN(S(=O)(=O)Cc3ccccc3)CC2)cc1	14-3-3 Bad inh 78.6
Cc1cccn2cc(CSc3nnc(Nc4ccc(C(C)C)cc4)s3)nc12	WT yeast gro inh 67.8
COc1cc2ccccc2cc1C(=O)NC(=S)Nc1cccc(C(=O)O)c1C	none (no result: WT yeast gro inh)
